Measured values as given in ChEMBL document CHEMBL3351764, “Design, synthesis and biological activity of flavonoid derivatives as selective agonists for neuromedin U 2 receptor” (Bioorg Med Chem, 2014).

molecular target: Neuromedin-U receptor 2 (Homo sapiens, UniProt Q9GZQ4); assay: Agonist activity at human NMU2R transfected in HEK293 cells after 7 hrs by luciferase reporter gene assay; assay type: cell-based; settings: read-out: EC50
Procedure, shortened: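 HEK-293 cells were stably co-transfected with a reporter gene construct and human NMU2R cDNA in pcDNA3.1(+), maintained under G418 selection at 37 °C in 5% CO2, then seeded and incubated overnight. Compounds were added at various concentrations for 7 h at 37 °C, followed by Bright-Glo luciferase read-out. Forskolin and NMU served as positive controls. EC50 was fitted by four-parameter logistic regression; means ± SEM of three independent experiments.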

Chain of Neuromedin-U receptor 2 (Q9GZQ4 whole entry): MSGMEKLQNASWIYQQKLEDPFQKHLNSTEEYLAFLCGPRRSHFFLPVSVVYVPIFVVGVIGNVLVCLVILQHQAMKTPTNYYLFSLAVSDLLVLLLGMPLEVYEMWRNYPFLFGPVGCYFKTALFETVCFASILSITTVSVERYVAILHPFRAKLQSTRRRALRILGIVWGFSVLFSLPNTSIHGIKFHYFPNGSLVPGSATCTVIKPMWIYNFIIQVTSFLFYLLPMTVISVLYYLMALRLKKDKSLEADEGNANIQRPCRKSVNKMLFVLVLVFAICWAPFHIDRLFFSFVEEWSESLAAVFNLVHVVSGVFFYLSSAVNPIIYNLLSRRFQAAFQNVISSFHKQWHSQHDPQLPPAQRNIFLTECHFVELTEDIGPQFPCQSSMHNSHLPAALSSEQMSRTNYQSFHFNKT

EC50 | Compound
6.1 µM | H-FRVDEEFQSPFASQSRGYFLFRPRN-NH2
1200 µM | C[C@@H]1O[C@@H](OC[C@H]2O[C@@H](Oc3c(-c4ccc(O)c(O)c4)oc4cc(O)cc(O)c4c3=O)[C@H](O)[C@@H](O)[C@@H]2O)[C@H](O)[C@H](O)[C@H]1O [RUTIN]

Compound | EC50
CNCC(O)c1ccc(O)cc1 (stereo not drawn) [OXEDRINE] | 6.6 µM
